The record followed here is the RNAGym collection of RNA variant scans (doi:10.1126/science.aae0568).

Variants at the floor of the assay were thinned out.

The chains are these.
B1: tRNA (parent)
chain: GUUCCGUUGGCGUAAUGGUAACGCGUCUCCCUCCUAAGGAGAAGACUGCGGGUUCGAGUCCCGUACGGAACG

In this data set the parent is B1. Briefly: yeast fitness relative to wild type (ratio to wild type); higher = fitter; tRNA-Arg(CCU), competitive growth, 37 C, YPD. The method, boiled down:
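Genotype frequency changes were the basis for Darwinian fitness relative to wild type. The frequencies came from 100-nucleotide paired-end sequencing of gene amplicons from the start population and each end population of pooled yeast strains with tRNA-Arg(CCU) gene variants at the native locus. Competition ran in YPD at 37°C for 24 hours in six replicates, genotypes needed ≥ 100 starting reads, and estimates < 0.5 were set to 0.5.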
Take GUUCAGUUGGCGUAAUCGUAACGCGUCUCCCUCCUAAGGAGAAGACUGCGGGUUCGAGUCCCGUACGGAACG: the yeast fitness was 0.652.
GUUCCGUUGGCGUAAUGGUAACGCGGCUCCCUCCUUAGGAGAAGACGGCGGGUUCGAGUCCUGUACGCAACG: the yeast fitness is no more than 0.5.
The same measure for GUUCCGUUGGCGUAAUGGUAACGUGUCUCCCUCCUAGGGAGAAGACUGGGGGUUCGAGUCCCGUACGGAACG: no more than 0.5.
With GUUCCGUUGGCGUAAUGGUAACGCGUUUCCCUCCUAAGGAGAAGACAGCGGGUUCGAGUCACGUGCGGAACG the figure was no more than 0.5; with GUUCCGUUGGCGUAAUCGUAACGCGUCUCCCUCCUAAGGAGAAGACUGUGGGUUCGAGUCCCGUACGGAACG, 0.768.
With GUUCCAUUGGCGUAAUGGUAACGCGUCUCCCUCCUAAAGAGAAGACUGCGGGUUCAAGUCCCGUACGGAACG the figure was 0.679; with GUUCCGUUCGCGUAAUGGUAACGCGUCUCCCUCCUAAGGAGAAGACUGCGCAUUCGAGUACCGUACGGAUCG, no more than 0.5.
Consider GUUCCGUUGGCGUAAUGGUAACGCGUCUCCCUACUAAGGAGAAGACUGCGGGUUCGAGUCGCGUACGGAACG, for which the yeast fitness was determined as 0.775.
The same measure for GUUCCGAUGGCGUAAUGGUAUCGCGUCUCCCUCCUAAGGAAAAGACUGCGGGUUCGAGUCCCGUAAGGAACG: 0.684; for GUUCCGUUCGCGUAAUGGUAACGCGUCUCCCUCCUAGGGAGAAGACUGCGGGUUGGAGUGCCGUACGGAACG: 0.524; for GUUCCGUUGGCGUAAUGGUAACGCGUUUCCCUCCUAAGAAAAAGACUGCGGGUUCGAGUCCCGUACGGUACG: 0.674.
GUUCAGUUGGCGUAAUGGUAACGCGUCUCCCUCCUAAGGAGAAGACUGCGGGUUCGAGUCCCGUACGAAACG: the yeast fitness worked out at 0.82.
As to GUACCGUUGGCGUAAUGGAAACGCGUCUCCCUCCUAAGGAGAAGACUGCGGGUUCGAGUCCCGUACGCAACG, the yeast fitness amounted to 0.712.
With GUUCCGUUGGCGUAAUGGUAACGCCUCCCCCUCCUAAGGAGAAGACUGCGGGUUCGAGCCCCGUACGGAACG the figure was 0.694; with GUUCCGUUGGCGUAAUGGUAACCCGUCUCCCUCCUAAGGAGAAGACUGCGGGUUCGAGGGCCGUACGGAACG, no more than 0.5.
GUUCCGUUGGCGUAAUAGUGACGCGUGUCCCUCCUCAGGAGAAGACUGCGGGAUCGAGUCCCGUACGGAACG: the yeast fitness was found to be 0.639.
In the case of GUUCCGUCGGCGUAACGGUAACGCCUCUCCCUCCUAAGGAGAAGACAGCGGGUUCGAGUCCCGUGCGGAACG, the yeast fitness was no more than 0.5.
With GUUCCGUUGGCGUACUGGCAGCGCGUCUCCCUCUUAAGGAGAAGACUGCGGGCUCGAGUCCCGUACGGAACG the figure was no more than 0.5; with GUUGCGUUGGCGUAAUGGUAACGCGUUUGCCUCCUAAGGAGAAGACUGCGGGUUCGAGUCCCGUACGGAACG, no more than 0.5.
With GUUCCGUUGGCAUAAUGGUAGCGCGUCUCCCUCCUAAGGAGAAGACUGCGGGUUCGAGUCCCGUACGGAACG the figure was 1.04; with GUUCCGUUGGGGUAAUGGUAACGCGCCUCCAUCCUAAGGAGAUGACUGCGGGUUCGAGUCACGUACGGAACG, no more than 0.5.
With GUUCCGUUGGCGUAAUAGUACCGCGUCUGCCUCCUAAGGAGAAGACUGCGGGUUCGAGUCCCGUACGGAACG the figure was 0.626; with GUUCCCUUGGCGUAAUGGUAACGCGUCUCACUCCUAAGGAGAAGACUGCGGGUUCGAGUCCCGUACGGAACG, 0.763; with GCUCCGUUGGCGUAAUGGUAACGCGUCUCCCCCCUAAGGAGAAGACUGCGGGUUCGAGUCCCGUACGGAACG, 0.973.
Turning to GUUCCGUUGGCGUAAUGGUAACGCGUUUCCCUCCUAAGGAGAAGACUGCGGGUCCGAGUCCCGUACCGAACG, the yeast fitness turned out to be 0.54.
Regarding GUUCCGUUGGCGUAAUGGUAACGCGUCUCCCUCCUAAGGAGAAGACUGCGGGUUCGACUCCCGUCCGGAACG, the yeast fitness came to 0.867.
Regarding GUUCCGUUGGUGUAAUGGUAACGCGUCUCACUCCUAAGGAGAAGACUGCGGGUUCGAGUCCCGUCCGGAACG, the yeast fitness amounted to 0.685.
For the variant GUUCCGUUGGCGUAAUGGUAACGCGUUUCCCUCCUAAGGAGAAGACGGCGGGUUGGACUCCCGUACGGAACG, the yeast fitness was found to be 0.67.
For GUAACGUUGGCGUAAAGGUAACGCGUCUCGCUCCUAAGGAGAAGACUGCGGGCUCGAGUCCCGUACUGAACG, the yeast fitness was no more than 0.5.
The same measure for GUUCCGUUGGCGUAACGUUAACGUGUCUCCCUCCUAAGGAGAAGCGUGCGGGUUCGAGUCCCGUACGGAACG: no more than 0.5; for GUUCCGUUGGCGUAAAGGUAACGCGUCUCCAUCGUAAGGAGAAGACUGCGGGUUCGAGUCCCGUACGGAACG: no more than 0.5.
The same measure for GUUCCGUUGGUGUAAUGGUAACGCGUCUCCCUCCUAAGGAGAAGGCUGCGGGUUCGAAUCCCGUGCGGAACG: 1.11; for GUUCCGUUGGCAUAAUGGUAACGCGUCUCCCUCCUAAGGAGAAGACGGCGGGAUCGAGUCCCGUACGGAACG: no more than 0.5; for GUUCCGUUGGCGUAAUAGUAACGCGUCUCCCUCCUAAGGAGAAGACUGUGGGUUCGAGUCCAGUACGGAACG: no more than 0.5.
With GCUCCGUUGGCGUAAUGGUAACGCGUCUCCCUCCUAAGGAGAAGACUGCGGGUUCGAGUCGCGUACGGAACG the figure was 0.553; with GCUCCGGUGGCGUAAUGGUAACGCGUCUCCCUUCUAAGGAGAAGACUGCGGGUUAGAGUCCCGUACGGAACG, no more than 0.5; with GUUCCGCUGGCGUAAUGGUACCGCGUCUCCCUCCUAAGGAGAAGACUGCGGGUUCGAGUCCCGUACGGAACG, 0.606.
On to GUUCCGCUGGCGUAAUGGUAACGCGUCUCGCUCCUAAGGCGGAGACUGCGGGUUCGAGUCCCGUACGGAACG, for which the yeast fitness came to 0.534.
